The source made the active and inactive calls. No cut-off for these calls is given here.

Eleven molecules from ChEMBL document CHEMBL1149458, “Synthesis and pharmacological evaluation of second-generation phosphatidic acid derivatives as lysophosphatidic acid receptor ligands” (Bioorg Med Chem Lett, 2006) can be followed below.

The target in assay [1] is T1, Peroxisome proliferator-activated receptor gamma (Homo sapiens) (UniProt P37231).
T1 sequence (whole entry): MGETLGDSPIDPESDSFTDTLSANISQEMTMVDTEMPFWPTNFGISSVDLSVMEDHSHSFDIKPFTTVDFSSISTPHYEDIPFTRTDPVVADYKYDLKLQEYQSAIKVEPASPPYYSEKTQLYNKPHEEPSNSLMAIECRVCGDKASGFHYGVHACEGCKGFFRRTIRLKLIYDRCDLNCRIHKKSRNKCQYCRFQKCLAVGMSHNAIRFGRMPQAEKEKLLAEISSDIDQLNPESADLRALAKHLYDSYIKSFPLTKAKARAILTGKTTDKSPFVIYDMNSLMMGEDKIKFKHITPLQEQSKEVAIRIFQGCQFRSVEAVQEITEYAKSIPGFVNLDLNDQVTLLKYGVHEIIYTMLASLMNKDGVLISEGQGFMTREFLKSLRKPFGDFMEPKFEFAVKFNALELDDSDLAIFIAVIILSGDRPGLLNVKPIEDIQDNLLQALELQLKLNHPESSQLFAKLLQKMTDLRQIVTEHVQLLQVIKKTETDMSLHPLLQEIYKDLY
Nature of the assay: Activation of PPARgamma in CV1 cells transfected with PPARgamma and luciferase reporter gene. The format is functional, cell-based. The following applies: CV-1. A digest of the protocol: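 CV1 cells transfected with PPARγ and a PPRE-Acox-Rluc reporter, treated 20 h with vehicle or 10 µM compound in DMSO. Luciferase and β-galactosidase activities measured in cell lysate (mean ± SEM, n = 4). Rosiglitazone used as reference agonist; significance versus vehicle control.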

The test system of assay [2] is RH7777 (Rattus norvegicus). Nature of the assay: Ability to evoke intracellular calciums transient in wild-type RH7777 cells.
For assay [3], the target named is Lysophosphatidic acid receptor 2 (Homo sapiens) (UniProt Q9HBW0). Nature of the assay: Activity at LPA2 receptor transfected RH7777 cells. The format is cell-based. An outline of the steps: (§1)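 RH7777 cells, which lack LPA GPCR, stably transfected with the single receptor (LPA2 or LPA3). Intracellular Ca2+ transients recorded after applying increasing compound concentrations, benchmarked against LPA 18:1, to assess agonist and antagonist activity.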
Lysophosphatidic acid receptor 2 (Homo sapiens), sequence (Q9HBW0 whole entry): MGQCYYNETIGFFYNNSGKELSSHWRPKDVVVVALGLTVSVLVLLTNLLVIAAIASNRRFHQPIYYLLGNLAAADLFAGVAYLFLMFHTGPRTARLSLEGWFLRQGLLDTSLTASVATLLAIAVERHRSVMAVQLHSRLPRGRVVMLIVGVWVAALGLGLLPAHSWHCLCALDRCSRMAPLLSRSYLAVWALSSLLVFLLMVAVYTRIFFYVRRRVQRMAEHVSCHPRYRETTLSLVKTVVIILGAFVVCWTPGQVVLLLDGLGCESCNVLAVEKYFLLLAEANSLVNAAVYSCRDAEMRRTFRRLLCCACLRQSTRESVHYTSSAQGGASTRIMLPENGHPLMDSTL

Assay [4] deals with T2, Lysophosphatidic acid receptor 3 (Homo sapiens) (UniProt Q9UBY5).
T2 sequence (whole entry): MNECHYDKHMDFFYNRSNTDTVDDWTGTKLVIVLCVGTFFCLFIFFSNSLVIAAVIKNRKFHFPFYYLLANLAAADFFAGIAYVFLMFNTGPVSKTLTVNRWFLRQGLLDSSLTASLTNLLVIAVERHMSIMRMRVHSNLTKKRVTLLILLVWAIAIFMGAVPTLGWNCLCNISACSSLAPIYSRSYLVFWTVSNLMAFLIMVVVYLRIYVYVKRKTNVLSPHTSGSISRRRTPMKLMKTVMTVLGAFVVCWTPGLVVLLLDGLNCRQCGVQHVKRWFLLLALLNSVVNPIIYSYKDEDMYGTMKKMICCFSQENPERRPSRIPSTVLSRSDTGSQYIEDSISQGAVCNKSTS
Nature of the assay: Activity at LPA3 receptor transfected RH7777 cells. The class given is cell-based. An outline of the steps:
as §1

For assay [5], the target named is Autotaxin (Homo sapiens, UniProt Q13822). Nature of the assay: Inhibition of recombinant ATX from transfected HEK293 cells. The format is cell-based. As to conditions: for inhibition: concentration not given here. An outline of the steps:
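Recombinant ATX in conditioned medium from transiently transfected HEK293 cells, assayed by hydrolysis of the substrate bis(para-nitrophenyl) phosphate.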

Assay [6] deals with Lysophosphatidic acid receptor 1 (Homo sapiens, UniProt Q92633). The assay is described as follows: Activity at LPA1 receptor transfected RH7777 cells. The format is cell-based. A digest of the protocol: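 RH7777 cells, which lack endogenous LPA GPCR, were stably transfected with LPA1. Intracellular Ca2+ transients were recorded after applying increasing concentrations of compound to build dose–response relationships, with LPA 18:1 as the reference agonist.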
Lysophosphatidic acid receptor 1, sequence (Q92633 whole entry): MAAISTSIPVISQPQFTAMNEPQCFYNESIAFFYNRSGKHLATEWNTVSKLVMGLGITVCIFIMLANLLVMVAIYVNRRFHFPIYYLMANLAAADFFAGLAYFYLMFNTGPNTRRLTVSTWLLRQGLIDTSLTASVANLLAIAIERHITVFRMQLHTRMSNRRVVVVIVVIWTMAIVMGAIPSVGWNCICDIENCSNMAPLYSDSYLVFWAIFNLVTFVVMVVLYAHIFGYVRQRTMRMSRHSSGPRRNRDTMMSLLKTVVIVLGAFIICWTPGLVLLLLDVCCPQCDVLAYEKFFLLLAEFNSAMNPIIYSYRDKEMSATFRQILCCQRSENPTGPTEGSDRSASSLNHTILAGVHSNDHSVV

Consider `CCCCCCCCOC[C@@H](COP(O)(O)=S)OCCCCCCCC`, for which, in assay [1], the outcome was Active. For the same molecule, the outcome in assay [2] was inactive.

Take `CCCCCCCC(=O)OC[C@@H](COP(O)(O)=S)OC(=O)CCCCCCC`: the Emax in assay [3] was determined as 17%. In assay [4], the Emax was found to be 30%. Further, in assay [5], the IC50 was found to be 727 nM and the inhibition stood at 52.3%. Besides, the result in assay [1] was inactive.

As for `CCCCCCCC(=O)OC[C@H](COP(O)(O)=S)OC(=O)CCCCCCC`, the Emax in assay [3] turned out to be 58%. For the same molecule, in assay [5], the IC50 was found to be 597 nM and the inhibition amounted to 72.5%. In addition, in assay [1], the outcome was inactive.

`CCCCCCCCOC[C@@H](COP(=O)(O)O)OCCCCCCCC`: in assay [1], the outcome was Active. Also, in assay [2], the outcome was inactive.

As for `CCCCCCCCOC[C@H](COP(O)(O)=S)OCCCCCCCC`, the values for the Emax in assay [6], in assay [3] and in assay [4] were 30%, 27% and 109%, respectively. For the same molecule, the result in assay [1] was Active. In addition, in assay [2], the result was inactive.

In assay [6], `CCCCCCCC(=O)OC[C@H](COP(=O)(O)O)OC(=O)CCCCCCC` showed an IC50 of 692 nM and an inhibition constant (Ki) of 407 nM. For the same molecule, in assay [5], the concentration for half-maximal inhibition (IC50) is 1640 nM and the inhibition is 49.9%.

Regarding `CCCCCCCCNC(=O)[C@@H](COP(=O)(O)O)NC(=O)CCCCCCC`, the result in assay [1] was inactive.

As to `CCCCCCCCOC[C@H](COP(=O)(O)O)OCCCCCCCC`, the results for the Emax in assay [6] and in assay [4] were 57% and 109%, respectively. Besides, the outcome in assay [1] was Active. Also, the result in assay [2] was inactive.

With `CCCCCCCCNC(=O)[C@H](COP(O)(O)=S)NC(=O)CCCCCCC`, the result in assay [1] was inactive.

As for `CCCCCCCCNC(=O)[C@@H](COP(O)(O)=S)NC(=O)CCCCCCC`, the result in assay [1] was inactive.

In the case of `CCCCCCCC(=O)OC[C@@H](COP(=O)(O)O)OC(=O)CCCCCCC`, in assay [1], the outcome was inactive.
